Compound activity as filed in PubChem BioAssay.
Dynein cargo inh: dynein cargo transport inhibition; 3617.4 mouse cells, GR-EGFP nuclear translocation imaging; test concentration mostly 20 µM; stimulated with dexamethasone, 1 µM; hits give low values; z-score, hits read low; 220,000 compounds, 0.47% hits;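 active = plate z-score of nuclear minus cytoplasmic receptor signal below a set negative limit, without overly bright fluorescence or cell loss, cut at about -3.5 in these data, passing the limit was not always enough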;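 also: z-score of nuclear minus cytoplasmic ring GR-EGFP intensity difference per well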
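Schedule: 48 h induction, then 1 h compound, then 30 min agonist, 37 °C. Buffer or medium: tetracycline-free induction medium containing charcoal-stripped FBS. Reagent: 1.0 µM final dexamethasone stimulus. Evaluation: nuclear versus cytoplasmic GR-EGFP signal, averaged per well. Signal: high-content fluorescence imaging after fixation.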
Autophagy HCS: modulators of autophagy; MEF GFP-LC3 puncta imaging; test concentration mostly 10 µM; calls only at 10 µM (by protocol); 190,000 compounds, 0.98% hits;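 active = percentage of spot-positive cells more than 3 SD above its plate mean, without a fluorescence outlier flag or 80% toxicity; inconclusive = no clear call, values can overlap the other calls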;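 also: spot-positive cell cutoff set from DMSO-treated cells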
Lmaj promast: Leishmania major promastigote growth inhibition; Leishmania major promastigotes, resazurin fluorescence viability; inhibition, % at 10 µM; 200,000 compounds, 9% hits; AID 1063; in the data active = inhibition above about 50%;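 also: promastigotes grown with compound for 44 hours at 28 °C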
bCat nuc transl: alters nuclear translocation of beta-catenin in HeLa cells. immunofluorescence imaging. nuclear translocation activity, % at 5 µM. 190,000 compounds, 0.3% hits. AID 1665;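 active = nuclear translocation activity above 50% at 5 µM, with a well cell count of 50 or more; inconclusive = wells under 50 cells across six images, flagged as toxic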;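 also: per-cell ratio of nuclear to cytoplasmic median beta-catenin stain intensity; plate controls were DMSO negative control for no effect and GSK-3 inhibitor IX positive control for full effect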
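System: Human HeLa cells, endogenous beta-catenin | Compound dosing: 5 µM primary, 0.02–20 µM confirmation | Timing: 24 h compound exposure at 37°C, 5% CO2 | Measured by: Fluorescence imaging of beta-catenin antibody stain plus DAPI | Read-out basis: % activation of per-cell nuclear versus cytoplasmic median beta-catenin signal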
CHOP inh: inhibitors of CHOP induction in ER stress response; CHO-K1 CHOP-promoter luciferase, tunicamycin-induced, 15-18 h; inhibition, % at 10 µM; 220,000 compounds, 3.8% hits; AID 2732;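 active = compounds that reduced the stress-induced luciferase reporter signal by more than about 70% of percent inhibition, limit read from the data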;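 also: 0% = tunicamycin plus vehicle and 100% = wells without tunicamycin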
MT stabilize HCS: microtubule stabilization, imaging screen; HeLa tubulin immunostaining HCS, 24 h; share of cells brighter than vehicle mean+2SD; % tubulin-high responders, % at 10 µM; 200,000 compounds, 0.83% hits;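 active = plate Z-score above 3 for both tubulin-high and condensed-nucleus cell shares, with cell loss under 80%, at 10 µM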;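 also: anti alpha tubulin signal scored within the nucleus-defined area of each cell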
Starred values were filed as active, the others as inactive; i = inactive; ? = inconclusive; . = no result given. Only some compounds are listed: those with a hit (about 12% of all), similar ones and a draw of the others.

SMILES	Dynein cargo inh	Autophagy HCS	Lmaj promast	bCat nuc transl	CHOP inh	MT stabilize HCS
COC(=O)CN(c1nc(C)cc(OC)n1)S(=O)(=O)c1ccc(C)cc1	-0.523	i	1.1	-4.9	7.8	4.4
COc1cccc(NC(=O)c2ccc(C(=O)c3ccccc3)o2)c1	-0.753	i	43.8	-3.3	-14.9	3.0
CCc1c(C)nc(/N=C(/NC(=O)c2ccccc2)Nc2ccccc2OC)[nH]c1=O	0.469	i	-2.9	.	.	2.8
Cc1cc(C)cc(-n2c(C)cc(C(=O)CSc3nnnn3C)c2C)c1	-0.354	i	91.4*	.	39.5	3.0
COc1ccc(-c2cc(C(=O)c3c(N)n(C)c(=O)n(C)c3=O)c3ccccc3n2)cc1OC	-0.293	i	-2.2	1.9	-11.9	2.6
O=c1c(Cl)c(N2CCCCC2)cnn1-c1nc2ccccc2[nH]1	1.88	i	59.8*	-0.9	57.7	4.9
COc1ccc(S(=O)(=O)Oc2ccc3c(c2)O/C(=C\c2cccnc2)C3=O)cc1	1.33	i	85.8*	.	54.1	2.0
COCCCn1c(SCCc2ccccc2)nc2cc(OC)c(OC)cc2c1=N	0.336	i	50.9*	1.0	40.1	3.5
CCOc1cc(/C=N/N=C(\N)c2nonc2N)cc(Br)c1OCc1cccc2ccccc12	2.94	i	1.3	-4.5	94.8*	1.6
CCC/C(O)=C1\C(=O)CC(C)(C)CC1=Nc1ccc(OC)cc1OC	2.94	i	4.2	76.1*	.	53.3
CCn1c2ccccc2c2cc(CN3CCN(C(=O)c4ccco4)CC3)ccc21	-0.535	i	12.0	-2.1	14.0	5.6
Cc1ccc(C)c(NC(=O)CSc2nnc(-c3n[nH]c4ccccc34)o2)c1	-0.498	i	59.8*	.	8.3	4.8
CCOc1ccc(-n2nc3c(=O)n(CCN4CCCCC4)nc(C)c3c2C)cc1	-0.179	i	-7.5	.	40.7	2.3
O=c1[nH]c2cc3c(cc2cc1C(c1nnnn1CC1CCCO1)N1CCCCCC1)OCCO3 (stereo unspecified)	-0.012	i	-2.4	0.4	20.8	1.6
CC(C)C[C@@H](CSc1ccc(Br)cc1)N1CCN(CC(C)C)CCC1=O	-0.9	.	.	-1.3	15.2	.
COc1ccc(/C=N/NC(=O)CN(Cc2ccccc2)S(=O)(=O)c2ccc3c(c2)OCCO3)cc1	0.091	i	90.4*	-1.9	40.1	1.2
O=C(CNC(=O)C1CCCCC1)OCn1nnc2ccccc2c1=O	-0.228	i	0.3	-0.1	36.3	6.8
COc1ccc(CC(=O)NCc2n[nH]c(=S)n2-c2cccc(Cl)c2)cc1	1.27	i	3.9	-4.0	-14.4	2.9
CCOCCCNS(=O)(=O)c1ccc(NC(=O)N2c3ccccc3Sc3ccccc32)cc1	-0.317	i	99.9*	1.2	-27.2	3.6
COc1cccc(-c2nc3ccccc3s2)c1	0.801	i	-0.6	1.0	72.6*	1.5
CCNc1nc(SCC(=O)Nc2ccc(Cl)c(Cl)c2)nc(N(C)C)n1	0.00269	i	39.3	-1.8	78.6*	1.6
CC1(C)CC(=O)C(CCC(=O)c2ccccc2)C(C)(C)N1 (stereo unspecified)	0.181	i	90.0*	0.5	-22.4	1.4
CCN(CC)c1ccc(-c2nnc(SCC(=O)Nc3ccccc3C#N)n2-c2ccccc2)cc1	-0.848	i	23.7	2.0	0.1	4.9
COc1ccc(-c2ccc(-c3nc4c(c(=O)[nH]c(=O)n4Cc4ccccc4)n3C)o2)c([N+](=O)[O-])c1	0.574	i	72.1*	.	90.2*	2.3
C=CCn1c(NCc2ccc3c(c2)OCO3)nc2ccccc21	0.0787	i	97.8*	-12.5	-24.6	5.5
CC(C)c1ccc(N=c2c([N+](=O)[O-])nn(-c3ccc4c(c3)OCCO4)n2O)cc1	-0.265	i	2.1	-0.1	23.0	2.3
COc1ccc(C2=NN(C(=S)Nc3ccccc3)C(c3ccccc3)C2)cc1 (stereo unspecified)	0.423	i	96.0*	.	-29.4	1.1
C=CCNCCCOc1ccc(Cl)cc1Br	0.44	i	78.4*	0.1	15.5	4.2
CC(=O)c1sc(NC(=O)c2ccc(C(C)(C)C)cc2)nc1C	-0.267	i	0.7	-0.7	63.3	1.5
